Results on eleven compounds are retold here after ChEMBL document CHEMBL1124595, “Synthesis and biological activity of 3-substituted imidazo[1,2-a]pyridines as antiulcer agents” (1989).

A value given as a limit tells only on which side of the number the result lay.

Holding throughout (format): functional
Assay [1] concerns Rattus norvegicus. The assay can be described thus: Cytoprotective activity in rat when administered 50 mg/kg perorally (Ethyl alcohol as necrotic agent). The note with it: route oral. Put shortly:
(§1)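 Food was withheld for 24 h and water for 1½–18 h. Rats were dosed orally (3–12 mL vehicle/kg) 60 min before 100% ethanol, 3.0 mL/kg by gavage. They were killed 60 min after insult, and the stomach was opened along the lesser curvature and photographed. Lesion area score ÷4 gave mm²; group mean was compared with controls as % inhibition. Five animals per dose, standard error.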

Assay [2] concerns Rattus norvegicus. As to the kind of experiment: Cytoprotective activity in rats when administered 50 mg/kg perorally (Hydrochloric acid as necrotic agent). The conditions noted are these: route oral. In a few lines: (§2)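 Food was withheld for 24 h and water for 1½–18 h. Rats were dosed orally (3–12 mL vehicle/kg) 60 min before 0.75 N HCl, 3.0 mL/kg by gavage. They were killed 60 min after insult, and the stomach was opened along the greater curvature and photographed. Lesion area score ÷4 gave mm²; group mean was compared with controls as % inhibition. Five animals per dose, standard error.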

Assay [3] concerns Rattus norvegicus. As to the kind of experiment: Antisecretory activity in gastric fistula rat when administered perorally. The conditions noted are these: Stomach, po. In a few lines: (§3)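 Chronic gastric fistula rats dosed orally. Activity was taken as percent inhibition of gastric acid secretion. The dose giving 50% inhibition (ED50) was calculated by probit analysis.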
In assay [4] the test system is Rattus norvegicus. As to the kind of experiment: Cytoprotective activity in rat when administered 30 mg/kg perorally (Ethyl alcohol as necrotic agent). The note with it: route oral. In a few lines:
as §1

Assay [5] relates to Rattus norvegicus. As to the kind of experiment: Cytoprotective activity in rats when administered 30 mg/kg perorally (Hydrochloric acid as necrotic agent). The conditions noted are these: route oral. Put shortly:
as §2

In assay [6] the test system is Rattus norvegicus. As to the kind of experiment: Cytoprotective activity in rat when administered 0.25 mg/kg perorally (Ethyl alcohol as necrotic agent). The note with it: route oral. Put shortly: as §1
Assay [7] deals with Rattus norvegicus. The assay can be described thus: Antisecretory activity in gastric fistula rat when administered per orally. The conditions noted are these: Stomach, po. In a few lines: as §3
Assay [8] has as its system Rattus norvegicus. The assay can be described thus: Cytoprotective activity in rats when administered 0.10 mg/kg perorally per orally (Hydrochloric acid as necrotic agent). The conditions noted are these: route oral. Put shortly:
as §2

The test system of assay [9] is Rattus norvegicus. As to the kind of experiment: Cytoprotective activity in rats when administered 100 mg/kg perorally (Hydrochloric acid as necrotic agent). The conditions noted are these: route oral. Put shortly:
as §2

Assay [10] has as its system Rattus norvegicus. As to the kind of experiment: Cytoprotective activity in rats when administered 50 mg/kg perorally per orally (Hydrochloric acid as necrotic agent). The conditions noted are these: route oral. In a few lines:
as §2

For the compound `Cc1nc2c(OCc3ccccc3)cccn2c1C(C)SCCNc1n[s+]([O-])nc1N` (configuration not stated), the inhibition in vivo at 50 mg/kg with Rattus norvegicus [1] and with Rattus norvegicus [2] was 57% each time. Also, in the assay on Rattus norvegicus [3], the ED50 is greater than 25 mg/kg.

For `Cc1nc2ccccn2c1CSCCNc1nsnc1N`, the inhibition in vivo at 50 mg/kg with Rattus norvegicus [1] was 70%; in the assay with Rattus norvegicus [2] it was 24%. This compound also returned an ED50 in the assay on Rattus norvegicus [3] greater than 25 mg/kg.

As to `Cc1nc2c(OCc3ccccc3)cccn2c1C(C)SCCNc1nsnc1N` (configuration not stated), the inhibition in vivo at 30 mg/kg with Rattus norvegicus [4] is 84%; with Rattus norvegicus [5], 62%. Besides, in the assay with Rattus norvegicus [3], the ED50 is greater than 25 mg/kg.

`Cc1nc2ccccn2c1C(C)SCCNc1n[s+]([O-])nc1N` (configuration not stated): the inhibition in vivo at 50 mg/kg with Rattus norvegicus [1] turned out to be 47%; with Rattus norvegicus [2] it was 36%. Further, in the assay with Rattus norvegicus [3], the ED50 was greater than 25 mg/kg.

Consider `CCCCC[C@H](O)/C=C/[C@H]1[C@H](O)CC(=O)[C@@H]1C/C=C\CCCC(=O)O` [DINOPROSTONE], for which the inhibition in vivo at 0.25 mg/kg with Rattus norvegicus [6] was found to be 89%. The same compound yielded an ED50 in the assay on Rattus norvegicus [7] of 0.83 mg/kg. In addition, the inhibition in vivo at 0.1 mg/kg in the assay with Rattus norvegicus [8] came to 70%.

In the assay with Rattus norvegicus [4], `Cc1nc2c(OCc3ccccc3)cccn2c1CC#N` displayed an inhibition in vivo at 30 mg/kg of 90%. The compound further came in with an ED50 in the assay on Rattus norvegicus [3] of 0.9 mg/kg. The inhibition in vivo at 100 mg/kg in the assay on Rattus norvegicus [9] is 68%.

As for `Cc1nc2ccccn2c1C(C)SCC/N=c1/c(O)c(O)c1=N` (configuration not stated), the inhibition in vivo at 50 mg/kg in the assay on Rattus norvegicus [1] turned out to be 7%; in the assay with Rattus norvegicus [10] it was 27%. In the assay with Rattus norvegicus [7], this compound had an ED50 greater than 25 mg/kg.

As to `Cc1nc2ccccn2c1CSCC/N=c1/c(O)c(O)c1=N`, the inhibition in vivo at 50 mg/kg with Rattus norvegicus [1] was 0%; in the assay on Rattus norvegicus [10], 34%. The ED50 with Rattus norvegicus [7] was greater than 25 mg/kg.

With `C/N=C(/NC#N)NCCSCc1c(C)nc2ccccn12`, the inhibition in vivo at 30 mg/kg with Rattus norvegicus [4] was determined as 97%. This compound had an inhibition in vivo at 50 mg/kg in the assay on Rattus norvegicus [2] of 60%. In the assay on Rattus norvegicus [3], the ED50 is greater than 25 mg/kg.

In the case of `Cc1nc2ccccn2c1CSCCNc1n[s+]([O-])nc1N` (configuration not stated), testing at 50 mg/kg in the assay on Rattus norvegicus [1] gave an inhibition in vivo of 2%. Further, the ED50 in the assay with Rattus norvegicus [3] was greater than 25 mg/kg.

For the compound `Cc1nc2ccccn2c1C(C)SCCNc1nsnc1N` (configuration not stated), the inhibition in vivo at 50 mg/kg in the assay on Rattus norvegicus [1] turned out to be 54%; in the assay on Rattus norvegicus [2] it was 51%. The compound also yielded an ED50 in the assay on Rattus norvegicus [3] greater than 25 mg/kg.
